Experimental data taken from ChEMBL document CHEMBL1800046, “Design, synthesis, and X-ray crystallographic studies of α-aryl substituted fosmidomycin analogues as inhibitors of Mycobacterium tuberculosis 1-deoxy-D-xylulose 5-phosphate reductoisomerase” (J Med Chem, 2011).

Legend:
[1] = Inhibition of Mycobacterium tuberculosis DXR-catalyzed NADPH-dependent rearrangement and reduction of DXP to form MEP measured every 5 secs for 500 secs by spectrophotometric analysis
[2] = system: Mycobacterium tuberculosis; experiment: Antibacterial activity against Mycobacterium tuberculosis H37Rv ATCC 27294 after 14 days by microplate alamar blue assay; assay type: functional; details: H37Rv ATCC 27294, 336 h
Method in brief: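 Resazurin (Alamar blue) dye readout in 96-well format. Serially diluted compound added to a log-phase culture of M. tuberculosis H37Rv (ATCC 27294). MIC recorded in µg/ml.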

[3] = system: Mycobacterium tuberculosis; experiment: Inhibition of Mycobacterium tuberculosis DXR-catalyzed NADPH-dependent rearrangement and reduction of DXP to form MEP at 100 uM measured every 5 secs for 500 secs by spectrophotometric analysis
Method in brief: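 Screened with inhibitor at 100 µM. Started by adding DXP, at 22 °C. A340 for NADPH read every 5 s over 500 s. Initial velocity from the linear slope, compared with the uninhibited reaction.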

| SMILES | IC50 [1] | MIC [2] | inhibition [3] |
| --- | --- | --- | --- |
| O=CN(O)CCC(c1ccccc1Br)P(=O)(O)O (racemic) | 5.6 µM | > 32 µg/mL | 93% |
| CC(=O)N(O)CCC1c2ccccc2COP1(=O)O (racemic) | – | > 32 µg/mL | 12% |
| CC(=O)N(O)CCC(c1ccccc1-c1cccs1)P(=O)(O)O (racemic) | – | > 32 µg/mL | 30% |
| CCOP(=O)(O)C(CCN(O)C(C)=O)c1ccc(Cl)c(Cl)c1 (racemic) | 22 µM | – | – |
| CC(=O)N(O)CCC(c1ccccc1Br)P(=O)(O)O (racemic) | 210 µM | > 32 µg/mL | 38% |
| CC(=O)N(O)CCC(c1ccccc1C#N)P(=O)(O)O (racemic) | – | > 32 µg/mL | 30% |
| CCOP(=O)(OCC)C(CCN(O)C(C)=O)c1ccc(Cl)c(Cl)c1 (racemic) | > 100 µM | – | – |
| O=CN(O)CCCP(=O)(O)O [FOSMIDOMYCIN] | 0.08 µM | – | – |
| CC(=O)N(O)CCC(c1ccccc1C)P(=O)(O)O (racemic) | 205 µM | > 32 µg/mL | 55% |
| CC(=O)N(O)CCC(c1ccccc1CCO)P(=O)(O)O (racemic) | 150 µM | > 32 µg/mL | 35% |
| COCc1ccccc1C(CCN(O)C(C)=O)P(=O)(O)O (racemic) | – | > 32 µg/mL | 30% |
| CCOP(=O)(OCC)C(CCN(O)C=O)c1ccc(Cl)c(Cl)c1 (racemic) | > 100 µM | – | – |
| CC(=O)N(O)CCC(c1ccccc1)P(=O)(O)O (racemic) | 7.4 µM | > 32 µg/mL | 92% |
| CCOP(=O)(O)C(CCNC(C)=O)c1ccccc1-c1cccnc1 (racemic) | – | > 32 µg/mL | 20% |
| CC(=O)N(O)CCCP(=O)(O)O [FR-900098] | 0.16 µM | – | – |
| CCOP(=O)(O)C(CCN(O)C=O)c1ccc(Cl)c(Cl)c1 (racemic) | 38 µM | – | – |
| CC(=O)N(O)CCC(c1ccccc1-c1cccnc1)P(=O)(O)O (racemic) | – | > 32 µg/mL | 20% |
| CC(=O)N(O)CCC(c1ccccc1CO)P(=O)(O)O (racemic) | 465 µM | > 32 µg/mL | 36% |
